Article PMC4764508 (Journal of the American Chemical Society, 2015)
Read-outs that look alike come from different tables or passages of the source. One block for each compound: values may come before it.

What was measured:
[1] = cited from earlier work
[2] = Variable temperature 17O NMR: hydration state and water exchange; format: physicochemical; details: for ΔH^≠: water exchange; for kex^310: water exchange rate at 310 K
Summary of the method: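 Transverse relaxivity of H217O was measured with the Mn complex present across a range of temperatures. The data were fitted to derive water exchange parameters, including kex at 310 K and ΔH, and the Mn-17O hyperfine coupling constant.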

[3] = T1 relaxivity; format: physicochemical; details: for Relaxivity r1 in pH 7.4 buffer: pH 7.4 Tris buffer
[4] = test system: carotid artery thrombus (fibrin); assay: MR imaging of carotid artery thrombosis in a rat model, 1.5T; format: in vivo
Summary of the method: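 In a rat carotid artery thrombosis model, 3D T1-weighted gradient-echo MRI with arterial inflow suppression was run at 1.5T. Scans were taken before and immediately after injection of 10 μmol/kg probe (40 μmol/kg metal) and repeated over 1 h; N=4 per probe. Thrombus-to-muscle and contralateral vessel-to-muscle CNR were followed over time. Thrombosis was confirmed by H&E histology. Error bars are SEM.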

[5] = Biodistribution in rats by ICP-MS; details: rat, in vivo
[6] = rat, in vivo
[7] = in vivo; details: rat
[8] = Mn blood pharmacokinetics and plasma speciation in rats; details: rat, HPLC-ICP-MS
[9] = Mn2+ thermodynamic stability constants by pH-potentiometry; format: physicochemical
Summary of the method: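 The ligand was titrated by pH-potentiometry in the presence of 1 equiv MnCl2 at 25 °C and I = 0.15 M NaCl. KML = [ML]/([M][L]) and KHML = [HML]/([ML][H]). Effective formation constants were derived at pH 7.4. pMn is -log[free Mn] when [M] = [L] = 10 μM.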

[10] = format: physicochemical; details: 1 mM complex, 25 mM Zn2+, 50 mM pH 6.0 MES buffer, 37 °C, 1.4T
[11] = format: physicochemical; details: from Kcomp determined using CDTA challenge
Summary of the method: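 The conditional stability constant at pH 7.4 came from direct competition of the Mn complex with CDTA, with species monitored by LC-MS. The effective constant was derived from the competition constant Kcomp. pMn was calculated as -log[free Mn] with [M] = [L] = 10 μM.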

[12] = Protein bound fraction by ultra-filtration; format: in vitro ADME, bovine; details: 150-300 μM solution
[13] = biological target: bovine serum albumin (BSA) (Bos taurus, UniProt P02769); assay: Protein bound fraction by ultra-filtration; format: in vitro ADME; details: 150-300 μM solution
Chain of bovine serum albumin (BSA) (P02769 25-607): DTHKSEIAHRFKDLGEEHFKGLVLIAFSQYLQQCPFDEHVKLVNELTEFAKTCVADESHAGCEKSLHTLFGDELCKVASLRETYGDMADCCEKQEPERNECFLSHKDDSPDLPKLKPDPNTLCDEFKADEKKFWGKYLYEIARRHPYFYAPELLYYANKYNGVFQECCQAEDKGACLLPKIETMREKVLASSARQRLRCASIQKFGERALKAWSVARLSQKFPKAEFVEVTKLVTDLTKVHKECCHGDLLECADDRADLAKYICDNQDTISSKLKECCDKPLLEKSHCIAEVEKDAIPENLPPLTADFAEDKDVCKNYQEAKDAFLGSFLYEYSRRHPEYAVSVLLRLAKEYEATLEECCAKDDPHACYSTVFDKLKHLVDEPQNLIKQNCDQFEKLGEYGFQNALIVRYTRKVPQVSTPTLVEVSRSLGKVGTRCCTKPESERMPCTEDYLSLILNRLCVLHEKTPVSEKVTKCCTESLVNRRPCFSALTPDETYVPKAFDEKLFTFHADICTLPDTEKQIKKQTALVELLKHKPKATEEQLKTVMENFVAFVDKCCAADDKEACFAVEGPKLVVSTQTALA

[14] = Dynamic MRI clearance kinetics in mice; format: in vivo, balb/C mouse; details: 60 μmol/kg i.v., monoexponential fit of nSNR vs time
[15] = Mn tissue content by ICP-MS 24h after injection in mice; format: in vivo, mouse
Summary of the method: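 Mice (N=4) received test compound i.v. at 60 μmol/kg. Tissue Mn was measured by ICP-MS at 24 h and compared with endogenous Mn in naive mice (N=4). Results were expressed as nmol/g and as %ID/g. Elevation above baseline was tested at P<0.05.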

[16] = rat, plateau by 35 minutes post injection

SMILES: O=C([O-])CN1CCN(CC(=O)[O-])CCN(CC(=O)[O-])CCN(CC(=O)[O-])CC1.[Gd+3] [Gd-DOTA]
Relaxivity in plasma [1]: 3.6 mM⁻¹ s⁻¹

SMILES: CC[C@H](C)[C@H](NC(=O)[C@H](Cc1ccc(O)cc1)NC(=O)[C@@H]1CSSC[C@H](NC(=O)[C@@H](CCC(=O)O)NC(=O)[C@H](Cc2ccc(O)cc2)NC(=O)[C@H](CNC(=O)c2ccc(CN(CC(=O)O)C3CCCCC3N(CC(=O)O)CC(=O)O)nc2)NC(=O)c2ccc(CN(CC(=O)O)C3CCCCC3N(CC(=O)O)CC(=O)O)nc2)C(=O)N2C[C@H](O)C[C@H]2C(=O)N[C@@H](Cc2ccc(O)c(Cl)c2)C(=O)NCC(=O)N[C@@H](CC(C)C)C(=O)N1)C(=O)N[C@@H](CCC(N)=O)C(=O)NCc1ccc(CNC(=O)[C@H](CNC(=O)c2ccc(CN(CC(=O)O)C3CCCCC3N(CC(=O)O)CC(=O)O)nc2)NC(=O)c2ccc(CN(CC(=O)O)C3CCCCC3N(CC(=O)O)CC(=O)O)nc2)cc1 (stereo partly shown) [Mn-FBP]
Hydration state (q) [2]: 1 | Mn-17O hyperfine coupling constant AO/ħ [2]: 2.82±0.040 ×10^7 rad/s | Water exchange rate kex ([2]; 37 °C): 1.1e+08 s⁻¹ | ΔH^≠ [2]: 9.49 kcal/mol | kex^310 [2]: 1.1±0.04 ×10^8 s^-1 | Molecular relaxivity relative to per Mn values [3]: 4 fold | Relaxivity in human fibrinogen solution compared with buffer ([3]; 1.4 T, 37 °C): unchanged | Relaxivity r1 in 4.5% w/v BSA solution ([3]; 1.4 T, 37 °C, per Mn): 11.4 mM⁻¹ s⁻¹ | Relaxivity r1 in bovine blood plasma ([3]; 1.4 T, 37 °C, per Mn): 10.7 mM⁻¹ s⁻¹ | Relaxivity r1 in human fibrin gel ([3]; fibrinogen converted to fibrin gel, 1.4 T, 37 °C, per Mn): 13.5 mM⁻¹ s⁻¹ | Increase in relaxivity in the presence of fibrin ([3]; human fibrin gel vs buffer): 60% | Relaxivity r1 in pH 7.4 buffer ([3]; 1.4 T, 37 °C, per Mn): 8.5 mM^-1s^-1 | Per Mn relaxivity relative to [Mn(PyC3A)(H2O)]^- ([3]; pH 7.4 buffer): 4 fold | Thrombus enhancement compared with EP-2104R ([4]; rat model of arterial thrombosis): equivalent thrombus enhancement | Increase of thrombus-to-muscle CNR post injection ([4]; rat, 10 μmol/kg probe): more than 5 fold | Peak CNR vs. muscle, contralateral vessel [4, 16]: 5.6±1.5 | Peak CNR vs. muscle, thrombus [4, 16]: 32.9±4.0 | Eliminated after 24 hr [5]: > 99% | Mn in muscle at 24h [5]: 0.02±0.02% of the injected dose per gram tissue | Total Mn blood clearance t1/2 [6]: 22.6 ± 6.8 min | half-life [7]: 23.5 ± 13.4 min | Mn dechelation in blood plasma (Mn speciation) [8]: no evidence of Mn dechelation

pH by which complexation is complete ([9]; 1 mM each Mn2+ and PyC3A, 0.15M NaCl, 25 °C): 4.5
SMILES: O=C(O)CN(CC(=O)O)C1CCCCC1N(CC(=O)O)Cc1ccccn1 (stereo not drawn) [PyC3A, N-picolyl-N,N′,N′-trans-1,2-cyclohexylenediaminetriacetate]

SMILES: O=C([O-])CN(CCN(CC(=O)[O-])CC(=O)[O-])CCN(CC(=O)[O-])CC(=O)[O-].[Gd+3] [[Gd(DTPA)(H2O)]^2-]
Pseudo-first order rate constant of transmetallation [10]: 1.41±0.31 × 10^-2 s^-1 | Relaxivity in plasma [1]: 4.1 mM⁻¹ s⁻¹

SMILES: O.O=C([O-])CN(CC(=O)[O-])C1CCCCC1N(CC(=O)[O-])CC(=O)[O-].[Mn+2] (stereo not shown) [[Mn(CDTA)(H2O)]^2-]
Pseudo-first order rate constant of transmetallation [10]: 1.10±0.01 × 10^-3 s^-1

logKML ([9]; Mn(II) complex, pH-potentiometry, 25 °C, I = 0.15 M NaCl): 14.14 | logKpH 7.4 (effective formation constant at pH 7.4) ([9]; from potentiometric titration, 25 °C, 0.15 M NaCl): 11.34 | Stability relative to [Mn(DPDP)]^3- at pH 7.4 ([9]; pH 7.4): > 10^5 times | logKpH 7.4 (effective formation constant at pH 7.4) [11]: 11.40 | Hydration state (q) [2]: 1 | Mn-17O hyperfine coupling constant AO/ħ [2]: 2.87±0.080 ×10^7 rad/s | Fraction protein bound in plasma [12]: 1-5% | Fraction protein bound in 4.5% w/v BSA solution [13]: 1-5% | Blood clearance t1/2 [14]: 7.8 ± 3.0 min | Elimination by 24h [15]: > 99% | Injected dose remaining in the body at 24 hours [15]: less than 1% | Mn remaining in liver and kidneys at 24h ([15]; 60 μmol/kg i.v., ICP-MS): < 0.05 %ID/g
SMILES: O.O=C([O-])CN(CC(=O)[O-])C1CCCCC1N(CC(=O)[O-])Cc1ccccn1.[Mn+2] (stereo not shown) [[Mn(PyC3A)(H2O)]^-]
Pseudo-first order rate constant of transmetallation [10]: 6.76±0.03 × 10^-4 s^-1 | ΔH^≠ [2]: 8.89 kcal/mol | kex^310 [2]: 1.0±0.02 ×10^8 s^-1 | Relaxivity r1 in 4.5% w/v BSA solution ([3]; 1.4 T, 37 °C, per Mn): 3.4 mM⁻¹ s⁻¹ | Relaxivity r1 in bovine blood plasma ([3]; 1.4 T, 37 °C, per Mn): 3.8 mM⁻¹ s⁻¹ | Relaxivity r1 in pH 7.4 buffer ([3]; 1.4 T, 37 °C, per Mn): 2.1 mM^-1s^-1 | Mn levels in all other tissues at 24h vs naïve mice ([15]; 60 μmol/kg i.v., ICP-MS): not elevated above endogenous basal levels
